{"source": "ChEMBL document CHEMBL5661979", "about": "“Pharmacological inhibition of BMK1 suppresses tumor growth through promyelocytic leukemia protein” (Cancer Cell, 2010)", "key": {"[1]": {"assay": "Inhibition of SRPK1/2 in human HeLa cells lysate at 10 uM pre incubated for 15 mins followed by ADP acyl phosphate probe addition and measured after 10 mins by LC-MS/MS analysis relative to control", "settings": "25 min, condition cancer"}, "[2]": {"biological_target": "Eukaryotic elongation factor 2 kinase (Homo sapiens) (UniProt O00418)", "sequence (O00418 whole entry)": "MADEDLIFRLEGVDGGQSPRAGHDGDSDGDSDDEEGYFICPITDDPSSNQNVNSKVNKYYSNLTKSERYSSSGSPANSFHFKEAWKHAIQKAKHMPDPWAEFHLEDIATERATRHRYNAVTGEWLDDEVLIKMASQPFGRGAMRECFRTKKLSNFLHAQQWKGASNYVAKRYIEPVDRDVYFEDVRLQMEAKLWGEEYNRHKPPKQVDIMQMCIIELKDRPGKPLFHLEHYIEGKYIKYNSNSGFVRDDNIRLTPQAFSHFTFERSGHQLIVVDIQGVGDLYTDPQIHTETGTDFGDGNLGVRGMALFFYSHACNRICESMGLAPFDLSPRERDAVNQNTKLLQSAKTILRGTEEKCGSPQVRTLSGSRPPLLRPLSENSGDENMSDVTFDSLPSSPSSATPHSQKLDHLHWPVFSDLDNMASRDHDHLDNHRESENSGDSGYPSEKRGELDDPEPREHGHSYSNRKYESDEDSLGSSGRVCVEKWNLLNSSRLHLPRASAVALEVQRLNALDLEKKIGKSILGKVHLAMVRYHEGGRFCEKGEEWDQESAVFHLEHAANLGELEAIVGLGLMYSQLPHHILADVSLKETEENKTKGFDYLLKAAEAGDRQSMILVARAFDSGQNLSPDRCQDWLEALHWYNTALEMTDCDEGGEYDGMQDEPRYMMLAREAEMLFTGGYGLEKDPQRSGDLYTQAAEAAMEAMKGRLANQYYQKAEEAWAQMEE", "assay": "Inhibition of EEF2K in human HeLa cells lysate at 2 uM pre incubated for 15 mins followed by ATP acyl phosphate probe addition and measured after 10 mins by LC-MS/MS analysis relative to control", "type": "subcellular", "settings": "time 25.0 min"}, "[3]": {"assay": "Toxicity in C57Bl/6 mouse assessed as body weight at 50 mg/kg, ip for 14 days (reference value: 0.2 to 0.208 kg)", "type": "organism-based", "settings": "in vivo, 336 h, time 14 day"}, "[4]": {"assay": "Toxicity in C57Bl/6 mouse assessed as effect on total bilirubin level at 50 mg/kg, ip for 14 days (reference value: 0.3 mg/dl)", "type": "organism-based", "settings": "in vivo, 336 h, time 14 day"}, "[5]": {"biological_target": "T1, Serine/threonine-protein kinase TAO2 (Homo sapiens) (UniProt Q9UL54)", "T1 sequence (whole entry)": "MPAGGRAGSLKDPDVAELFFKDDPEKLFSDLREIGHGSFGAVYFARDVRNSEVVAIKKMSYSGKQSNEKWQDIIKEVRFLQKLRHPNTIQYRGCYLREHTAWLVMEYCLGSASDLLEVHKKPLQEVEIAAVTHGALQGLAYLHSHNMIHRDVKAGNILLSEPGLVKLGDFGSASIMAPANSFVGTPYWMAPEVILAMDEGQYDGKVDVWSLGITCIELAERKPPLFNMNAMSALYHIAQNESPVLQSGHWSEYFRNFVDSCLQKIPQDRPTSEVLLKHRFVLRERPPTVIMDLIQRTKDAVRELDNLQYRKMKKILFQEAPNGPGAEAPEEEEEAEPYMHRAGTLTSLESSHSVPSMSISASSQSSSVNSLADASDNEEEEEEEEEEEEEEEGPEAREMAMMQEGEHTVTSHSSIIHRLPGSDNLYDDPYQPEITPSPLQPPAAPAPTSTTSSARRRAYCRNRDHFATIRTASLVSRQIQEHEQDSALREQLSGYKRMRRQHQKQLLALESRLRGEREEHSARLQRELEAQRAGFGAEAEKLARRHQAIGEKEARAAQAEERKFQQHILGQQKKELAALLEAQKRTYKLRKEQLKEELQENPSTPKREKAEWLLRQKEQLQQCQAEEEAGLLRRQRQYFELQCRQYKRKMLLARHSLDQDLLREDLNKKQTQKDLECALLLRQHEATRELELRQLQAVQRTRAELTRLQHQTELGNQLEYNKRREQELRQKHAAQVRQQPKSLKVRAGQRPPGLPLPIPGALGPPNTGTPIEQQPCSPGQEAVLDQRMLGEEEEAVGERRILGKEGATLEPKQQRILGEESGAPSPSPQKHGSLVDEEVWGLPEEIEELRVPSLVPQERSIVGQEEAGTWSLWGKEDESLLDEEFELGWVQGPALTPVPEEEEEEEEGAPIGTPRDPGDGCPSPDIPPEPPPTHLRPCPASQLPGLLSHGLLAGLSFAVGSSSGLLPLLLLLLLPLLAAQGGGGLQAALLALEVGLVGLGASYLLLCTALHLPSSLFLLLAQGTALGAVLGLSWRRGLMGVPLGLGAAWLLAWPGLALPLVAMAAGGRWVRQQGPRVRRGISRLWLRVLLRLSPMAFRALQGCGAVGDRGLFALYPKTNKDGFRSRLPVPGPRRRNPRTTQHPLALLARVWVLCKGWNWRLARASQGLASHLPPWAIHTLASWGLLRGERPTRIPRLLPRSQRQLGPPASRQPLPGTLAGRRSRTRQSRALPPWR", "assay": "Inhibition of TAO2 in human HeLa cells lysate at 50 uM pre incubated for 15 mins followed by ATP acyl phosphate probe addition and measured after 10 mins by LC-MS/MS analysis relative to control", "type": "subcellular", "settings": "time 25.0 min"}, "[6]": {"biological_target": "T2, Phosphatidylinositol 5-phosphate 4-kinase type-2 alpha (Homo sapiens) (UniProt P48426)", "T2 sequence (whole entry)": "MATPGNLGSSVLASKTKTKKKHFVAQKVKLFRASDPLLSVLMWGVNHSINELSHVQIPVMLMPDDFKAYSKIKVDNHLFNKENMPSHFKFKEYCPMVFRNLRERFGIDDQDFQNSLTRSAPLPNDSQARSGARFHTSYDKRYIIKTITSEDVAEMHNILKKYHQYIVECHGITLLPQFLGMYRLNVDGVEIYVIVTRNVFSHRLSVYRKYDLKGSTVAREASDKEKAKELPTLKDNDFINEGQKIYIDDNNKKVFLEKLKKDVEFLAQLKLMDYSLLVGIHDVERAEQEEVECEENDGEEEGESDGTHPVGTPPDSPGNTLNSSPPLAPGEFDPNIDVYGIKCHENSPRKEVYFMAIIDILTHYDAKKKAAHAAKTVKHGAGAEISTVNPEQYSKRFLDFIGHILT", "assay": "Inhibition of PIP5K2A LIP site in human HeLa cells lysate at 2 uM pre incubated for 15 mins followed by ADP acyl phosphate probe addition and measured after 10 mins by LC-MS/MS analysis relative to control", "type": "subcellular", "settings": "time 25.0 min"}, "[7]": {"biological_target": "Protein kinase C zeta type (Homo sapiens, UniProt Q05513)", "sequence (Q05513 whole entry)": "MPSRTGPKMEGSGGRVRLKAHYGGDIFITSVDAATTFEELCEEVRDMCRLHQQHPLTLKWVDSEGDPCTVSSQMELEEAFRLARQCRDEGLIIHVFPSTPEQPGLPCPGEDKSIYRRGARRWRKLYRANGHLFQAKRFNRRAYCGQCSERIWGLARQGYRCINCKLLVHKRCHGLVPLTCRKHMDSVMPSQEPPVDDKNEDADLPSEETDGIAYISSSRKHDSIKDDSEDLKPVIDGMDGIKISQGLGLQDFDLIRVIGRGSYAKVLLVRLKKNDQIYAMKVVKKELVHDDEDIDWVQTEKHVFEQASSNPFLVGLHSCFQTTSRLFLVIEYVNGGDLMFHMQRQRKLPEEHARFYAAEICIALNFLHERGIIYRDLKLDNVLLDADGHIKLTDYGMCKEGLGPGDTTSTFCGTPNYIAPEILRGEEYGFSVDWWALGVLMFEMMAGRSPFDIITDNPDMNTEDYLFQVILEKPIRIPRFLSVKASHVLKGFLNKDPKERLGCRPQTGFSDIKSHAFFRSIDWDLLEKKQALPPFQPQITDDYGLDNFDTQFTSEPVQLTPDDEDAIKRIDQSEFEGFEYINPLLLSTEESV", "assay": "Inhibition of PKCzeta in human HeLa cells lysate pre incubated for 15 mins followed by ADP acyl phosphate probe addition and measured after 10 mins by LC-MS/MS analysis", "type": "subcellular"}, "[8]": {"biological_target": "Cyclin-dependent kinase 10 (Homo sapiens, UniProt Q15131)", "sequence (Q15131 whole entry)": "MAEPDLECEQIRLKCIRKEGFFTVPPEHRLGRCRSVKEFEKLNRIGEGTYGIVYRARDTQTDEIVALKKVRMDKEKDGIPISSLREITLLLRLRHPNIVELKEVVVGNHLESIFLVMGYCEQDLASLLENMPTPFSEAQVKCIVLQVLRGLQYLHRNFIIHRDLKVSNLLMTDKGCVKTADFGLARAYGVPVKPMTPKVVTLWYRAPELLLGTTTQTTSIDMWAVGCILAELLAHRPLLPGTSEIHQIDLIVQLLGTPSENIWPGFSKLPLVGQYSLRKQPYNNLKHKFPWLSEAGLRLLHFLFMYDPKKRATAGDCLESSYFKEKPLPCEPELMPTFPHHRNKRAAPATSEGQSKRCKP", "assay": "Inhibition of CDK10 in human HeLa cells lysate at 10 uM pre incubated for 15 mins followed by ATP acyl phosphate probe addition and measured after 10 mins by LC-MS/MS analysis relative to control", "type": "subcellular", "settings": "time 25.0 min", "procedure,_shortened": "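KiNativ profiling in HeLa lysate (5 mg/mL total protein). Lysate incubated 15 min with inhibitor at 50, 10, 2, 0.8 or 0 μM. ATP or ADP acylphosphate probe then added (5 μM final) and reacted 10 min. Reaction stopped with urea and analysed by targeted MS, using up to four fragment ions per kinase peptide-probe conjugate. % inhibition taken against untreated lysate. Run in duplicate.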"}, "AMPK alpha1/alpha2": {"biological_target": "AMPK alpha1/alpha2 (Homo sapiens, UniProt P54646+Q13131)", "sequence (P54646 whole entry, looked up)": "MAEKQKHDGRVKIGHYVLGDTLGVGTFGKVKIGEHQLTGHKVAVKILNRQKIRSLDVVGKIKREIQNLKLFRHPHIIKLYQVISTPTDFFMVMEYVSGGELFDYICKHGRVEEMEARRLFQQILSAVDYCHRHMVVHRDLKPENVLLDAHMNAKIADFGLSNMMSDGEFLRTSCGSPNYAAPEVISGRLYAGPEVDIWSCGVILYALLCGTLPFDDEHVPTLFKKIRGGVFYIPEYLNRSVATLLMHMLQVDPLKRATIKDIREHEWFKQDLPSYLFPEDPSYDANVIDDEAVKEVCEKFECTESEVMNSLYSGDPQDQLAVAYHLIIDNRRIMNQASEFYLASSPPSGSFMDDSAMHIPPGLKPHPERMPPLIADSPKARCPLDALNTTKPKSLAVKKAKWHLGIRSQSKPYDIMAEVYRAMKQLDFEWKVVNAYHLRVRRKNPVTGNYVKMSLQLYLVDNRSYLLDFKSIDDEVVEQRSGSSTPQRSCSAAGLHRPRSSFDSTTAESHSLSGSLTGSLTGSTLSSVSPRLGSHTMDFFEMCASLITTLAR", "sequence (Q13131 whole entry, looked up)": "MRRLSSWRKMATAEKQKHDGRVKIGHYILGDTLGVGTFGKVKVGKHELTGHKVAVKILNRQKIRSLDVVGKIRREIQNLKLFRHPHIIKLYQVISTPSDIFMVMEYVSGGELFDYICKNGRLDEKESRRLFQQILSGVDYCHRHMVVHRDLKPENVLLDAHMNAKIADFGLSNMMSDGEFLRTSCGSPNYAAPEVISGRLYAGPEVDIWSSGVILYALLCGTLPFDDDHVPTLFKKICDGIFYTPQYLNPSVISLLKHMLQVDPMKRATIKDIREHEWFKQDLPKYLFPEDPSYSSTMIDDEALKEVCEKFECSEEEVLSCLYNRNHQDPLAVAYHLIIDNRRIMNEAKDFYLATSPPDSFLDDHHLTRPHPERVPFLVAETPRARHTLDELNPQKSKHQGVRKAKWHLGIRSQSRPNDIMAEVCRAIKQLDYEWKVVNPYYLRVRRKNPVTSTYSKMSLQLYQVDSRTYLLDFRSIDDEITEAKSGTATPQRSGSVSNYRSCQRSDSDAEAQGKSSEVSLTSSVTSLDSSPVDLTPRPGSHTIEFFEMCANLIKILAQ", "assay": "Inhibition of AMPKalpha1/2 in human HeLa cells lysate at 50 uM pre incubated for 15 mins followed by ATP acyl phosphate probe addition and measured after 10 mins by LC-MS/MS analysis relative to control", "type": "subcellular", "settings": "time 25.0 min", "procedure,_shortened": "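HeLa cell lysates (5 mg/mL total protein) were preincubated with inhibitor at 0, 0.8, 2, 10 or 50 μM for 15 min. ATP or ADP acylphosphate probe was then added (5 μM final) for 10 min, and reactions were stopped with urea. Up to four fragment ions per kinase probe-peptide were quantified by targeted MS. % inhibition was taken relative to untreated lysate. Run in duplicate.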"}, "[9]": {"biological_target": "Ribosomal protein S6 kinase alpha-5 (Homo sapiens, UniProt O75582)", "sequence (O75582 whole entry)": "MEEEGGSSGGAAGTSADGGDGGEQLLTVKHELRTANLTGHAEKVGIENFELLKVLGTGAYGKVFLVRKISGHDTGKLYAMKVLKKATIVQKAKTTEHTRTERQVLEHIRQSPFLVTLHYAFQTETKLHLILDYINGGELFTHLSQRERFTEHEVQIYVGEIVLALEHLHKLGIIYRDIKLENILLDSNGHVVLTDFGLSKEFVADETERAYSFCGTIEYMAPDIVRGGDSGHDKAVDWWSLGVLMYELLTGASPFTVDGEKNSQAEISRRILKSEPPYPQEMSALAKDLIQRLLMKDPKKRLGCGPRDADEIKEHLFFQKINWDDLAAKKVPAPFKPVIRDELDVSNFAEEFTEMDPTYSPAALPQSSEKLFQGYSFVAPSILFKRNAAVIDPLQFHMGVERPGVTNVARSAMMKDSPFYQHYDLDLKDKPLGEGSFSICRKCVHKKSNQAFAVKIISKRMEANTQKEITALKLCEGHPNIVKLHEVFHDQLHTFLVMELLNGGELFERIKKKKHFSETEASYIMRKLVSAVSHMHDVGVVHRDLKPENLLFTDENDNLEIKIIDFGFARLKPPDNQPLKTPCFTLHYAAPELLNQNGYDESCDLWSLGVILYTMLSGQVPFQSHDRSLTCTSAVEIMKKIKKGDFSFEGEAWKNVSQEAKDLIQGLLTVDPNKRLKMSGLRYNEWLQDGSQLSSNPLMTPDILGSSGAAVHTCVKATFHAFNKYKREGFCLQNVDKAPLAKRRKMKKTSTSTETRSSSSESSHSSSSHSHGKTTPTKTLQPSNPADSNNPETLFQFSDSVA", "assay": "Inhibition of MSK1 in human HeLa cells lysate pre incubated for 15 mins followed by ATP acyl phosphate probe addition and measured after 10 mins by LC-MS/MS analysis", "type": "subcellular"}, "[10]": {"assay": "Inhibition of MAP3K2/3 in human HeLa cells lysate at 50 uM pre incubated for 15 mins followed by ATP acyl phosphate probe addition and measured after 10 mins by LC-MS/MS analysis relative to control", "settings": "25 min, condition cancer"}}}
{"smiles": "CCOc1cc(N2CCC(O)CC2)ccc1Nc1ncc2c(n1)N(C)c1ccccc1C(=O)N2C", "values": [{"measurement": "inhibition at 10 µM", "setting": "[1]", "value": -8.1, "unit": "%"}, {"measurement": "inhibition", "setting": "[2]", "value": 1.5, "unit": "%"}, {"measurement": "Activity", "setting": "[3]", "value": 0.02, "unit": "kg"}, {"measurement": "Activity", "setting": "[4]", "value": 0.3, "unit": "mg/dL"}, {"measurement": "inhibition", "setting": "[5]", "value": 6.6, "unit": "%"}, {"measurement": "inhibition", "setting": "[6]", "value": 5.5, "unit": "%"}, {"measurement": "IC50", "setting": "[7]", "value": "> 50", "unit": "µM"}, {"measurement": "inhibition", "setting": "[8]", "value": -3.2, "unit": "%"}, {"measurement": "inhibition", "setting": "AMPK alpha1/alpha2", "value": 32, "unit": "%"}, {"measurement": "IC50", "setting": "[9]", "value": "> 50", "unit": "µM"}, {"measurement": "inhibition at 50 µM", "setting": "[10]", "value": -8.7, "unit": "%"}]}
